Assays:
[1] = Cytotoxicity against ER-refractory human MDA231 cells after 24 hrs by trypan blue staining; type: functional, cell-based; conditions: MDA-MB-231, 24 h
How it was run: (§1)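 Cells grown in DMEM; 50 × 10^3 cells per well seeded and left to attach overnight, then medium replaced with fresh medium containing a range of compound concentrations for 24 hours at 37 °C. Adherent plus floating cells pooled, resuspended in PBS, and stained with 0.4% trypan blue for 3 min. Live and dead cells counted on a hemocytometer. IC50 taken from dose-response curves as the mean of three experiments. Ethanol served as positive control and untreated medium as negative control.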

MCF7 = assay: Cytotoxicity against ER-positive human MCF7 cells after 24 hrs by trypan blue staining; type: functional, cell-based; how it was run: as §1
[2] = Homo sapiens, MCF7, 24 h, read-out: IC50

| Structure (SMILES) | IC50 [1] [nM] | IC50 (MCF7; mcf7) | IC50 (MCF7; [2]) [nM] |
| --- | --- | --- | --- |
| Cc1cc(O)c2c3c(ccc2c1)C(=O)c1c(O[C@H]2C[C@@H](O)[C@H](O[C@H]4C[C@@H](O[C@H]5CC[C@H](O)[C@H](C)O5)[C@H](O)[C@@H](C)O4)[C@@H](C)O2)ccc(O)c1C3=O [LANDOMYCIN Q] | 3850 | Not Active |  |
| Cc1cc(O)c2c3c(ccc2c1)C(=O)c1c(O[C@H]2C[C@@H](O)[C@H](O[C@H]4C[C@@H](O[C@H]5CC[C@H](O[C@H]6C[C@@H](O)[C@H](O[C@H]7C[C@@H](O)[C@H](O)[C@@H](C)O7)[C@@H](C)O6)[C@H](C)O5)[C@H](O)[C@@H](C)O4)[C@@H](C)O2)cccc1C3=O [LANDOMYCIN M] | 1900 |  | 7100 |
| Cc1cc(O)c2c(c1)C[C@@H](O)C1=C2C(=O)c2cccc(O[C@H]3C[C@@H](O)[C@H](O[C@H]4C[C@@H](O[C@H]5CC[C@H](O[C@H]6C[C@@H](O)[C@H](O[C@H]7C[C@@H](O[C@H]8CC[C@H](O)[C@H](C)O8)[C@H](O)[C@@H](C)O7)[C@@H](C)O6)[C@H](C)O5)[C@H](O)[C@@H](C)O4)[C@@H](C)O3)c2C1=O [LANDOMYCIN S] | 1500 |  | 6700 |
| Cc1cc(O)c2c3c(ccc2c1)C(=O)c1c(O[C@H]2C[C@@H](O)[C@H](O[C@H]4C[C@@H](O[C@H]5CC[C@H](O[C@H]6C[C@@H](O)[C@H](O[C@H]7C[C@@H](O[C@H]8CC[C@H](O)[C@H](C)O8)[C@H](O)[C@@H](C)O7)[C@@H](C)O6)[C@H](C)O5)[C@H](O)[C@@H](C)O4)[C@@H](C)O2)cccc1C3=O [LANDOMYCIN T] | 1850 | Not Active |  |
| Cc1cc(O)c2c3c(ccc2c1)C(=O)c1c(O[C@H]2C[C@@H](O)[C@H](O[C@H]4C[C@@H](O)[C@H](O)[C@@H](C)O4)[C@@H](C)O2)ccc(O)c1C3=O [LANDOMYCIN R] | 1700 | Not Active |  |
| Cc1cc(O)c2c(c1)C[C@@H](O)C1=C2C(=O)c2c(O)ccc(O[C@H]3C[C@@H](O)[C@H](O[C@H]4C[C@@H](O)[C@H](O)[C@@H](C)O4)[C@@H](C)O3)c2C1=O [LANDOMYCIN D] | 1750 |  | 7600 |
| Cc1cc(O)c2c3c(ccc2c1)C(=O)c1c(O[C@H]2C[C@@H](O)[C@H](O[C@H]4C[C@@H](O[C@H]5CC[C@H](O[C@H]6C[C@@H](O)[C@H](O[C@H]7C[C@@H](O)[C@H](O)[C@@H](C)O7)[C@@H](C)O6)[C@H](C)O5)[C@H](O)[C@@H](C)O4)[C@@H](C)O2)ccc(O)c1C3=O [LANDOMYCIN W] | 2650 |  | 6900 |
| Cc1cc(O)c2c3c(ccc2c1)C(=O)c1c(O)ccc(O)c1C3=O [ANHYDROLANDOMYCINONE] | 2000 |  | 1800 |
| Cc1cc(O)c2c3c(ccc2c1)C(=O)c1c(O[C@H]2C[C@@H](O)[C@H](O[C@H]4C[C@@H](O)[C@H](O)[C@@H](C)O4)[C@@H](C)O2)cccc1C3=O [LANDOMYCIN O] | 3550 | Not Active |  |
| Cc1cc(O)c2c(c1)C[C@@H](O)C1=C2C(=O)c2c(O)ccc(O)c2C1=O [LANDOMYCINONE] | 1400 |  | 2100 |
| Cc1cc(O)c2c(c1)C[C@@H](O)C1=C2C(=O)c2c(O)ccc(O[C@H]3C[C@@H](O)[C@H](O[C@H]4C[C@@H](O[C@H]5CC[C@H](O[C@H]6C[C@@H](O)[C@H](O[C@H]7C[C@@H](O[C@H]8CC[C@H](O)[C@H](C)O8)[C@H](O)[C@@H](C)O7)[C@@H](C)O6)[C@H](C)O5)[C@H](O)[C@@H](C)O4)[C@@H](C)O3)c2C1=O [LANDOMYCIN A] | 1400 |  | 2500 |
| Cc1cc(O)c2c3c(ccc2c1)C(=O)c1c(O[C@H]2C[C@@H](O)[C@H](O[C@H]4C[C@@H](O[C@H]5CC[C@H](O[C@H]6C[C@@H](O)[C@H](O[C@H]7C[C@@H](O[C@H]8CC[C@H](O)[C@H](C)O8)[C@H](O)[C@@H](C)O7)[C@@H](C)O6)[C@H](C)O5)[C@H](O)[C@@H](C)O4)[C@@H](C)O2)ccc(O)c1C3=O [LANDOMYCIN U] | 7300 |  | 2100 |
| Cc1cc(O)c2c3c(ccc2c1)C(=O)c1c(O[C@H]2C[C@@H](O)[C@H](O[C@H]4C[C@@H](O[C@H]5CC[C@H](O)[C@H](C)O5)[C@H](O)[C@@H](C)O4)[C@@H](C)O2)cccc1C3=O [LANDOMYCIN P] | 3550 | Not Active |  |
| Cc1cc(O)c2c3c(ccc2c1)C(=O)c1c(O)cccc1C3=O [TETRANGULOL] | 1500 | Not Active |  |
| Cc1cc(O)c2c(c1)C[C@@H](O)C1=C2C(=O)c2cccc(O[C@H]3C[C@@H](O)[C@H](O[C@H]4C[C@@H](O)[C@H](O)[C@@H](C)O4)[C@@H](C)O3)c2C1=O [LANDOMYCIN F] | 1800 | Not Active |  |
| C[C@]1(O)CC(=O)c2c(ccc3c2C(=O)c2cccc(O)c2C3=O)C1 [TETRANGOMYCIN] | 1550 | Not Active |  |
| Cc1cc(O)c2c(c1)C[C@@H](O)C1=C2C(=O)c2cccc(O[C@H]3C[C@@H](O)[C@H](O[C@H]4C[C@@H](O[C@H]5CC[C@H](O[C@H]6C[C@@H](O)[C@H](O[C@H]7C[C@@H](O)[C@H](O)[C@@H](C)O7)[C@@H](C)O6)[C@H](C)O5)[C@H](O)[C@@H](C)O4)[C@@H](C)O3)c2C1=O [LANDOMYCIN V] | 1500 |  | 6100 |
| Cc1cc(O)c2c(c1)C[C@@H](O)C1=C2C(=O)c2c(O)ccc(O[C@H]3C[C@@H](O)[C@H](O[C@H]4C[C@@H](O[C@H]5CC[C@H](O[C@H]6C[C@@H](O)[C@H](O[C@H]7C[C@@H](O)[C@H](O)[C@@H](C)O7)[C@@H](C)O6)[C@H](C)O5)[C@H](O)[C@@H](C)O4)[C@@H](C)O3)c2C1=O [LANDOMYCIN B] | 1800 |  | 4250 |
